Results reported in PMC3947313 (Journal of neurochemistry, 2013).
Changes are numbered by the printed parent chain. Numbers in names are those of the source.

Key:
[1] = target: double-phosphorylated ERK2-pT202pY204 protein (UniProt P28482)
[2] = target: double phospho-peptide containing pT202pY204 derived from the ERK activation loop
[3] = target: double-phosphorylated ERK2-pT202pY204 protein (UniProt P28482); remark: listed apart in the source
[4] = target: double phospho-peptide containing pT202pY204 derived from the ERK activation loop; remark: listed apart in the source
[5] = system: ERK2-pT202pY204; experiment: Enzyme-coupled; format: biochemical; details: for decrease of kcat/Km (activity) toward phospho-ERK protein: STEP variant compared to wild-type STEP; for effect of mutation on activity toward phospho-ERK protein (in words): compared to the respective wild-type phosphatase
Summary of the method: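 Phospho-ERK2 protein was prepared using ERK2 and MEK1 expression plasmids. Initial rates were fitted to Michaelis-Menten for Km and kcat. At substrate << Km, kcat/Km came from first-order progress-curve fitting. Values are mean ± standard error.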

[6] = Activity of STEP variants toward pNPP; format: biochemical; details: for effect of mutation on activity toward pNPP (in words): compared to wild-type STEP, 37°C, pH 6.0
Summary of the method: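 Phosphatase variants hydrolysed pNPP at 37°C in 50 mM succinic buffer (pH 6.0) with 1 mM EDTA, 2 mM DTT and ionic strength adjusted to 0.15 M with NaCl. Reactions were stopped with 1 M NaOH and read at 405 nm. Kinetic parameters came from Michaelis-Menten fits, reported as mean ± standard error.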

[7] = system: ERK pT202pY204 phospho-peptide; format: biochemical; details: for decrease of activity toward phospho-ERK peptide: STEP mutant compared to wild-type STEP, 37°C, pH 6.0; for effect of mutation on activity toward phospho-ERK peptide (in words) / effect of mutation on Km for the phospho-ERK-peptide (in words): compared to wild-type STEP
Summary of the method: (§1)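 Synthetic, HPLC-purified Tyr(P)-containing peptides were dephosphorylated at 37°C in 50 mM succinic buffer (pH 6.0), 1 mM EDTA and 2 mM DTT, ionic strength 0.15 M (NaCl). Released phosphate was measured with BIOMOL Green at 620 nm. Hydrolysis was also followed continuously by tyrosine fluorescence (excitation 280 nm, emission 305 nm). Michaelis-Menten fits gave kinetic parameters (mean ± standard error).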

[8] = system: p38-derived phospho-peptide; experiment: Activity of STEP variants toward the p38-derived phospho-peptide; format: biochemical; details: STEP mutant compared to wild-type STEP
Summary of the method: as §1

HePTP S23E (from UniProt P35236 1-360) (enzyme)
activity toward phospho-ERK, decrease against wild-type HePTP [1]: 3 fold

STEP F311A (from UniProt P54829 1-565) (enzyme)
activity toward the ERK phospho-peptide, decrease against wild-type STEP [2]: 2 fold

STEP K463Q (from UniProt P54829 1-565) (enzyme)
activity toward the phospho-ERK protein, decrease against wild-type STEP [3]: > 4 fold
activity toward the phospho-ERK peptide, decrease against wild-type STEP [4]: > 4 fold

B1: STEP: purified striatal-enriched protein tyrosine phosphatase (human PTPN5), wild type (protein, UniProt P54829 1-565, looked up)
Tyrosine-protein phosphatase …: MNYEGARSERENHAADDSEGGALDMCCSERLPGLPQPIVMEALDEAEGLQDSQREMPPPPPPSPPSDPAQKPPPRGAGSHSLTVRSSLCLFAASQFLLACGVLWFSGYGHIWSQNATNLVSSLLTLLKQLEPTAWLDSGTWGVPSLLLVFLSVGLVLVTTLVWHLLRTPPEPPTPLPPEDRRQSVSRQPSFTYSEWMEEKIEDDFLDLDPVPETPVFDCVMDIKPEADPTSLTVKSMGLQERRGSNVSLTLDMCTPGCNEEGFGYLMSPREESAREYLLSASRVLQAEELHEKALDPFLLQAEFFEIPMNFVDPKEYDIPGLVRKNRYKTILPNPHSRVCLTSPDPDDPLSSYINANYIRGYGGEEKVYIATQGPIVSTVADFWRMVWQEHTPIIVMITNIEEMNEKCTEYWPEEQVAYDGVEITVQKVIHTEDYRLRLISLKSGTEERGLKHYWFTSWPDQKTPDRAPPLLHLVREVEEAAQQEGPHCAPIIVHCSAGIGRTGCFIATSICCQQLRQEGVVDILKTTCQLRQDRGGMIQTCEQYQFVHHVMSLYEKQLSHQSPE
kcat of ERK-pT202pY204 dephosphorylation ([5]; pH 7.0, 25°C, initial rates fitted to Michaelis-Menten, OD360): 0.78 s^−1

B2: STEP (R242 and R243): STEP with combined mutation of R242 and R243 to alanine (protein, UniProt P54829 1-565, looked up, variant R242A R243A)
Tyrosine-protein phosphatase …: B1 Tyrosine-protein phosphatase … with R242A, R243A
effect of combined R-to-A mutation on ERK dephosphorylation (in words) ([5]; compared to single R-to-A mutations of STEP): did not promote a further decrease

B3: F311A: STEP second-site loop mutant F311A (protein, UniProt P54829 1-565, looked up, variant F311A)
Tyrosine-protein phosphatase …: B1 Tyrosine-protein phosphatase … with F311A
effect of mutation on activity toward pNPP (in words) [6]: did not affect
decrease of activity toward phospho-ERK peptide [7]: 2 fold
decrease of kcat/Km (activity) toward phospho-ERK protein ([5]; pH 7.0, 25°C): 2 fold

B4: L251A: STEP KIM mutant L251A (protein, UniProt P54829 1-565, looked up, variant L251A)
Tyrosine-protein phosphatase …: B1 Tyrosine-protein phosphatase … with L251A
decrease of kcat/Km (activity) toward phospho-ERK protein ([5]; pH 7.0, 25°C): 7 fold

B5: E543: STEP Q-loop mutant, conserved E543 mutated to arginine (protein, UniProt P54829 1-565, looked up, variant E543R)
Tyrosine-protein phosphatase …: B1 Tyrosine-protein phosphatase … with E543R
effect of mutation on activity toward phospho-ERK protein (in words) [5]: no effect

B6: L249A: STEP KIM mutant L249A (protein, UniProt P54829 1-565, looked up, variant L249A)
Tyrosine-protein phosphatase …: B1 Tyrosine-protein phosphatase … with L249A
decrease of kcat/Km (activity) toward phospho-ERK protein ([5]; pH 7.0, 25°C): 2.5 fold

B7: K329A: STEP pY-binding loop mutant K329A (protein, UniProt P54829 1-565, looked up, variant K329A)
Tyrosine-protein phosphatase …: B1 Tyrosine-protein phosphatase … with K329A
effect of mutation on activity toward pNPP (in words) [6]: weakly
effect of mutation on activity toward phospho-ERK peptide (in words) [7]: weakly
effect of mutation on activity toward phospho-ERK protein (in words) [5]: did not affect

B8: R242A: STEP KIM mutant R242A (protein, UniProt P54829 1-565, looked up, variant R242A)
Tyrosine-protein phosphatase …: B1 Tyrosine-protein phosphatase … with R242A
decrease of kcat/Km (activity) toward phospho-ERK protein ([5]; pH 7.0, 25°C): 4 fold

B9: T541A: STEP Q-loop mutant T541A (protein, UniProt P54829 1-565, looked up, variant T541A)
Tyrosine-protein phosphatase …: B1 Tyrosine-protein phosphatase … with T541A
decrease of activity toward pNPP ([6]; STEP mutant compared to wild-type STEP, stated as 'all substrates'): 2 fold
decrease of activity toward phospho-p38 peptide ([8]; stated as 'all substrates'): 2 fold
decrease of activity toward phospho-ERK peptide [7]: 2 fold
decrease of kcat/Km (activity) toward phospho-ERK protein ([5]; pH 7.0, 25°C): 2 fold

B10: T330A: STEP pY-binding loop mutant T330A (protein, UniProt P54829 1-565, looked up, variant T330A)
Tyrosine-protein phosphatase …: B1 Tyrosine-protein phosphatase … with T330A
effect of mutation on activity toward pNPP (in words) [6]: did not affect
effect of mutation on activity toward phospho-ERK peptide (in words) [7]: did not affect

B11: K463Q: STEP WPD-loop mutant K463Q (protein, UniProt P54829 1-565, looked up, variant K463Q)
Tyrosine-protein phosphatase …: B1 Tyrosine-protein phosphatase … with K463Q
decrease of activity toward phospho-ERK peptide [7]: more than 4 fold
decrease of kcat/Km (activity) toward phospho-ERK protein ([5]; pH 7.0, 25°C): more than 4 fold

B12: S245E: S245E STEP phosphorylation mimic mutation (protein, UniProt P54829 1-565, looked up, variant S245E)
Tyrosine-protein phosphatase …: B1 Tyrosine-protein phosphatase … with S245E
effect of mutation on activity toward pNPP (in words) [6]: did not affect
effect of mutation on activity toward phospho-ERK peptide (in words) [7]: did not affect
decrease of kcat/Km (activity) toward phospho-ERK protein ([5]; pH 7.0, 25°C): 50 fold

B13: Q462H: STEP WPD-loop mutant Q462H (protein, UniProt P54829 1-565, looked up, variant Q462H)
Tyrosine-protein phosphatase …: B1 Tyrosine-protein phosphatase … with Q462H
effect of mutation on Km for the phospho-ERK-peptide (in words) [7]: significantly lower
effect of mutation on activity toward phospho-ERK protein (in words) [5]: increase

B14: R243A: STEP KIM mutant R243A (protein, UniProt P54829 1-565, looked up, variant R243A)
Tyrosine-protein phosphatase …: B1 Tyrosine-protein phosphatase … with R243A
decrease of kcat/Km (activity) toward phospho-ERK protein ([5]; pH 7.0, 25°C): 6 fold

B15: Q462F: STEP WPD-loop mutant Q462F (protein, UniProt P54829 1-565, looked up, variant Q462F)
Tyrosine-protein phosphatase …: B1 Tyrosine-protein phosphatase … with Q462F
effect of mutation on Km for the phospho-ERK-peptide (in words) [7]: significantly lower
effect of mutation on activity toward phospho-ERK protein (in words) [5]: increase

B16: T330D: STEP pY-binding loop mutant T330D (protein, UniProt P54829 1-565, looked up, variant T330D)
Tyrosine-protein phosphatase …: B1 Tyrosine-protein phosphatase … with T330D
effect of mutation on activity toward pNPP (in words) [6]: did not affect
increase of activity toward p38-derived phospho-peptide [8]: 2–3 fold
increase of kcat/Km toward phospho-ERK protein ([5]; STEP mutant compared to wild-type STEP): 1.3 fold
